Experiments:
[1] = Drug uptake in human Hep2 cells at 1 uM after 6 hrs by fluorescence microscopy; format: ADME, cell-based; conditions: hep-2, 6 h
Procedure, shortened: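 Cells on glass coverslips at 60–70% confluence were exposed to 1×10^-6 M compound in medium with 1% FBS (DMSO <0.5%) for 6 h at 37 °C. After two PBS washes they were imaged live under UV excitation (365 nm), with blue excitation (460–490 nm) also used. Untreated cells served as autofluorescence controls.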

[2] = Induction of singlet-oxygen generation at 5 x 10^-5 M irradiated at 390 nm by uric acid degradation assay; format: physicochemical; conditions: 0.39 µM
[3] = Induction of singlet-oxygen generation at 5 x 10^-5 M irradiated at 380 nm by uric acid degradation assay; format: physicochemical; conditions: 0.38 µM

Compound | Drug uptake [1] | Activity [2] | Activity [3]
COc1cc(C#Cc2ccc(C#CCO[C@@H]3O[C@H](CO)[C@@H](O)[C@H](O)[C@H]3O)cc2N(C)C)c(OC)cc1C#Cc1ccc(C#CCO[C@@H]2O[C@H](CO)[C@@H](O)[C@H](O)[C@H]2O)cc1N(C)C | Active | Active | 
COc1cc(C#Cc2ccc(C#Cc3cc(OC)c(C#CCO[C@@H]4O[C@H](CO)[C@@H](O)[C@H](O)[C@H]4O)cc3OC)c(N(C)C)c2)c(OC)cc1C#CCO[C@@H]1O[C@H](CO)[C@@H](O)[C@H](O)[C@H]1O | Active |  | Active
